Type in all cases: functional
The subject of assay [1] is Staphylococcus aureus. The assay is described as follows: Antibacterial activity against Staphylococcus aureus ATCC 25923 after 18 hrs by broth microdilution method. To be noted: ATCC 25923, 18 h. Put shortly: (§1)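 Broth microdilution in Tryptic Soy Broth in 96-well plates, with DMSO as solvent at no more than 5% of the total. Inoculum was set to 0.5 McFarland and diluted in saline and TSB. Plates were incubated 18 h at 35 °C. MIC is the lowest concentration without visible growth. The MIC was determined in two phases, the second narrowing the first.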
On the technique in general: In broth dilution the organism is exposed to a series of concentrations in liquid medium.

Assay [2] has as its system Staphylococcus aureus. The assay is described as follows: Antibacterial activity against Staphylococcus aureus ATCC 25923 after 18 hrs by phase 1 broth microdilution method. The conditions noted are these: ATCC 25923, 18 h. Put shortly:
(§2)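 Phase I: twofold serial dilutions in Tryptic Soy Broth, 96-well plates, concentrations […]. Stocks in DMSO/TSB 1:10 v/v, with final DMSO 5.0–0.01%. Inoculum was set to 0.5 McFarland, then diluted in saline and TSB. Plates ran 18 h at 35 °C. MIC is the lowest concentration without visible growth, in triplicate. Sterility was read at 24 and 48 h. Ampicillin, chloramphenicol and vancomycin were controls.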

Assay [3] relates to Staphylococcus aureus. The assay is described as follows: Antibacterial activity against Staphylococcus aureus ATCC 25923 after 18 hrs by phase 2 broth microdilution method. To be noted: ATCC 25923, 18 h. In short, it runs like this:
(§3)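 Phase II narrowed the phase I MIC in Tryptic Soy Broth. Stock was made at twice the phase I MIC, then diluted 10% stepwise with TSB through column 11. Final DMSO was 2.5–1.0%. Positive growth control wells received TSB. Inoculum was prepared as in phase I and plates were incubated 18 h at 35 °C.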

The test system of assay [4] is Staphylococcus aureus. Description: Antibacterial activity against multidrug-resistant Staphylococcus aureus 3SP/R33 after 18 hrs by phase 1 broth microdilution method. Put shortly:
as §2

Assay [5] has as its system Staphylococcus aureus. Description: Antibacterial activity against multidrug-resistant Staphylococcus aureus 3SP/R33 after 18 hrs by phase 2 broth microdilution method. In short, it runs like this:
as §3

Assay [6] has as its system Staphylococcus aureus. The assay is described as follows: Antibacterial activity against multidrug-resistant vancomycin-intermediate Staphylococcus aureus VISA3 after 18 hrs phase 1 by broth microdilution method. Put shortly: as §2
The subject of assay [7] is Staphylococcus aureus. Description: Antibacterial activity against multidrug-resistant vancomycin-intermediate Staphylococcus aureus VISA3 after 18 hrs phase 2 by broth microdilution method. Put shortly: as §3
Assay [8] concerns Staphylococcus aureus. The assay is described as follows: Antibacterial activity against multidrug-resistant Staphylococcus aureus 3SP/R33 after 18 hrs by broth microdilution method. Put shortly:
as §1

Assay [9] relates to Staphylococcus aureus. Description: Antibacterial activity against multidrug-resistant vancomycin-intermediate Staphylococcus aureus VISA3 after 18 hrs by broth microdilution method. In short, it runs like this:
as §1

In brackets after ≈: the same amount, converted by molar mass.

Turning to `CC1(C)S[C@@H]2[C@H](NC(=O)[C@H](N)c3ccccc3)C(=O)N2[C@H]1C(=O)O` [AMPICILLIN], in the assay with Staphylococcus aureus [1], the MIC stood at 0.1 µg/mL (≈ 0.286 µM).

Turning to `CC(=O)c1ccc(C(=O)N/N=C/c2ccc3c(c2)no[n+]3[O-])cc1`, the MIC in the assay on Staphylococcus aureus [2] turned out to be 20 µg/mL (≈ 61.7 µM); in the assay on Staphylococcus aureus [3], 21.2 µg/mL (≈ 65.4 µM); against Staphylococcus aureus [4], 20 µg/mL (≈ 61.7 µM); in the assay with Staphylococcus aureus [5], 21.2 µg/mL (≈ 65.4 µM); in the assay with Staphylococcus aureus [6], 20 µg/mL (≈ 61.7 µM); with Staphylococcus aureus [7], 21.2 µg/mL (≈ 65.4 µM).

On to `NS(=O)(=O)c1ccc(C(=O)N/N=C/c2ccc3c(c2)no[n+]3[O-])cc1`, for which the MIC in the assay with Staphylococcus aureus [2], in the assay on Staphylococcus aureus [4] and in the assay with Staphylococcus aureus [6] was over 80 µg/mL throughout.

For the compound `O=C(N/N=C/c1ccc2c(c1)no[n+]2[O-])c1ccc(I)cc1`, the MIC against Staphylococcus aureus [2] was 20 µg/mL (≈ 49 µM); against Staphylococcus aureus [3] it was 23.6 µg/mL (≈ 57.8 µM); against Staphylococcus aureus [4], 20 µg/mL (≈ 49 µM); against Staphylococcus aureus [5], 23.6 µg/mL (≈ 57.8 µM); against Staphylococcus aureus [6], 20 µg/mL (≈ 49 µM); against Staphylococcus aureus [7], 23.6 µg/mL (≈ 57.8 µM).

For `O=C(N/N=C/c1ccc2c(c1)no[n+]2[O-])c1ccccc1`, the MIC against Staphylococcus aureus [2] amounted to 10 µg/mL (≈ 35.4 µM); against Staphylococcus aureus [3], 16.2 µg/mL (≈ 57.4 µM); with Staphylococcus aureus [4], 10 µg/mL (≈ 35.4 µM); in the assay on Staphylococcus aureus [5], 16.2 µg/mL (≈ 57.4 µM); against Staphylococcus aureus [6], 10 µg/mL (≈ 35.4 µM); in the assay on Staphylococcus aureus [7] it was 16.2 µg/mL (≈ 57.4 µM).

For `N#Cc1ccc(C(=O)N/N=C/c2ccc3c(c2)no[n+]3[O-])cc1`, the MIC in the assay on Staphylococcus aureus [2] turned out to be 20 µg/mL (≈ 65.1 µM); in the assay with Staphylococcus aureus [3], 26.2 µg/mL (≈ 85.3 µM); against Staphylococcus aureus [4] it was 20 µg/mL (≈ 65.1 µM); with Staphylococcus aureus [5] it was 26.2 µg/mL (≈ 85.3 µM); in the assay with Staphylococcus aureus [6], 20 µg/mL (≈ 65.1 µM); in the assay with Staphylococcus aureus [7], 26.2 µg/mL (≈ 85.3 µM).

For the compound `O=C(N[C@H](CO)[C@H](O)c1ccc([N+](=O)[O-])cc1)C(Cl)Cl` [CHLORAMPHENICOL], the values for the minimum inhibitory concentration (MIC) in the assay with Staphylococcus aureus [1], with Staphylococcus aureus [8] and with Staphylococcus aureus [9] were 2 µg/mL (≈ 6.19 µM), 32 µg/mL (≈ 99 µM) and 32 µg/mL (≈ 99 µM), respectively.

On to `O=C(N/N=C/c1ccc2c(c1)no[n+]2[O-])c1ccc(F)cc1`, for which the MIC with Staphylococcus aureus [2] stood at 10 µg/mL (≈ 33.3 µM); against Staphylococcus aureus [3] it was 14.6 µg/mL (≈ 48.6 µM); in the assay with Staphylococcus aureus [4], 10 µg/mL (≈ 33.3 µM); in the assay with Staphylococcus aureus [5] it was 14.6 µg/mL (≈ 48.6 µM); against Staphylococcus aureus [6] it was 10 µg/mL (≈ 33.3 µM); in the assay on Staphylococcus aureus [7], 14.6 µg/mL (≈ 48.6 µM).

As to `Cc1ccc(C(=O)N/N=C/c2ccc3c(c2)no[n+]3[O-])cc1`, the MIC came out at 20 µg/mL (≈ 67.5 µM) in the assay on Staphylococcus aureus [2]; 21 µg/mL (≈ 70.9 µM) against Staphylococcus aureus [3]; 20 µg/mL (≈ 67.5 µM) with Staphylococcus aureus [4]; 21 µg/mL (≈ 70.9 µM) against Staphylococcus aureus [5]; 20 µg/mL (≈ 67.5 µM) in the assay with Staphylococcus aureus [6]; 21 µg/mL (≈ 70.9 µM) against Staphylococcus aureus [7].

Take `COc1ccc(C(=O)N/N=C/c2ccc3c(c2)no[n+]3[O-])cc1`: the MIC in the assay on Staphylococcus aureus [2] was determined as 10 µg/mL (≈ 32 µM); with Staphylococcus aureus [3], 16.2 µg/mL (≈ 51.9 µM); in the assay on Staphylococcus aureus [4] it was 10 µg/mL (≈ 32 µM); against Staphylococcus aureus [5], 16.2 µg/mL (≈ 51.9 µM); against Staphylococcus aureus [6], 10 µg/mL (≈ 32 µM); in the assay on Staphylococcus aureus [7], 16.2 µg/mL (≈ 51.9 µM).

Consider `CN(C)c1ccc(C(=O)N/N=C/c2ccc3c(c2)no[n+]3[O-])cc1`, for which the minimal inhibitory concentration (MIC) with Staphylococcus aureus [2], against Staphylococcus aureus [4] and against Staphylococcus aureus [6] was over 80 µg/mL throughout.

On to `O=C(N/N=C/c1ccc2c(c1)no[n+]2[O-])c1ccc(O)cc1`, for which the MIC was determined as 20 µg/mL (≈ 67.1 µM) with Staphylococcus aureus [2]; 26.2 µg/mL (≈ 87.8 µM) in the assay with Staphylococcus aureus [3]; 20 µg/mL (≈ 67.1 µM) in the assay on Staphylococcus aureus [4]; 26.2 µg/mL (≈ 87.8 µM) with Staphylococcus aureus [5]; 20 µg/mL (≈ 67.1 µM) in the assay on Staphylococcus aureus [6]; 26.2 µg/mL (≈ 87.8 µM) against Staphylococcus aureus [7].

Consider `O=C(N/N=C/c1ccc2c(c1)no[n+]2[O-])c1ccc(C(F)(F)F)cc1`, for which the MIC amounted to 10 µg/mL (≈ 28.6 µM) with Staphylococcus aureus [2]; 13.1 µg/mL (≈ 37.4 µM) in the assay with Staphylococcus aureus [3]; 10 µg/mL (≈ 28.6 µM) in the assay with Staphylococcus aureus [4]; 13.1 µg/mL (≈ 37.4 µM) in the assay with Staphylococcus aureus [5]; 10 µg/mL (≈ 28.6 µM) against Staphylococcus aureus [6]; 13.1 µg/mL (≈ 37.4 µM) against Staphylococcus aureus [7].

In the case of `Nc1ccc(C(=O)N/N=C/c2ccc3c(c2)no[n+]3[O-])cc1`, the MIC in the assay on Staphylococcus aureus [2] stood at 10 µg/mL (≈ 33.6 µM); with Staphylococcus aureus [3], 15.3 µg/mL (≈ 51.5 µM); against Staphylococcus aureus [4] it was 10 µg/mL (≈ 33.6 µM); with Staphylococcus aureus [5] it was 15.3 µg/mL (≈ 51.5 µM); in the assay on Staphylococcus aureus [6], 10 µg/mL (≈ 33.6 µM); in the assay with Staphylococcus aureus [7], 15.3 µg/mL (≈ 51.5 µM).

For `O=C(N/N=C/c1ccc2c(c1)no[n+]2[O-])c1ccc(Cl)cc1`, the MIC came out at 10 µg/mL (≈ 31.6 µM) against Staphylococcus aureus [2]; 15.3 µg/mL (≈ 48.3 µM) against Staphylococcus aureus [3]; 10 µg/mL (≈ 31.6 µM) with Staphylococcus aureus [4]; 15.3 µg/mL (≈ 48.3 µM) with Staphylococcus aureus [5]; 10 µg/mL (≈ 31.6 µM) in the assay with Staphylococcus aureus [6]; 15.3 µg/mL (≈ 48.3 µM) in the assay with Staphylococcus aureus [7].

For the compound `O=C(N/N=C/c1ccc2c(c1)no[n+]2[O-])c1ccc(Br)cc1`, the MIC with Staphylococcus aureus [2] worked out at 10 µg/mL (≈ 27.7 µM); with Staphylococcus aureus [3], 18 µg/mL (≈ 49.8 µM); against Staphylococcus aureus [4], 10 µg/mL (≈ 27.7 µM); with Staphylococcus aureus [5] it was 18 µg/mL (≈ 49.8 µM); with Staphylococcus aureus [6] it was 10 µg/mL (≈ 27.7 µM); in the assay on Staphylococcus aureus [7], 18 µg/mL (≈ 49.8 µM).

In general, MIC refers to the least concentration at which growth counts as inhibited.

Source of the values: ChEMBL document CHEMBL1153439, “Design, synthesis, antimicrobial activity and molecular modeling studies of novel benzofuroxan derivatives against Staphylococcus aureus” (2009).
